ChEMBL document CHEMBL4004846, “Synthesis and antitrypanosomal activities of novel pyridylchalcones” (Eur J Med Chem, 2017)
pIC50: −log10 of the molar value. Activity calls are given as the source filed them. The calls are words filed in the database; no cut-off is given here.

Columns and labels:
[1] = Selectivity index, ratio of IC50 for human KB cells to IC50 for Trypanosoma brucei rhodesiense STIB900; assay type: toxicity; conditions: read-out: Ratio IC50
Method in brief: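 SI is calculated as the KB-cell IC50 divided by the T. b. rhodesiense STIB900 IC50.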

[2] = test system: Trypanosoma brucei rhodesiense; test: Antitrypanosomal activity against Trypanosoma brucei rhodesiense STIB900 after 72 hrs by Alamar blue assay; assay type: functional; conditions: STIB900, 72 h
Method in brief: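 T. b. rhodesiense STIB 900 bloodstream forms (1 x 10³ per well) incubated with 3-fold serial drug dilutions from DMSO stocks (20 mM) diluted in medium, 37°C, 5% CO2, 72 h, in triplicate. Drug-free controls and medium-only blanks were included. Alamar Blue was then added for 2-4 h and fluorescence read at ex 530/em 580 nm. IC50 is the mean of two independent experiments.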

[3] = test system: Leishmania donovani; test: Antileishmanial activity against Leishmania donovani HU3 amastigote forms infected in CD-1 mouse macrophages at 10 uM after 2 to 3 days by Giemsa staining based microscopic method relative to control; assay type: functional
[4] = test system: KB; test: Cytotoxicity against human KB cells after 72 hrs by Alamar blue assay; assay type: cell-based
Method in brief: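 Human nasopharyngeal carcinoma KB cells were grown in RPMI 1640 with 10% heat-inactivated foetal calf serum at 37°C and 5% CO2. Monolayers were exposed to compounds for 72 h. Alamar Blue was then added for 2-4 h and fluorescence read at 530/580 nm. IC50 was derived by sigmoidal regression from the mean of two independent triplicate experiments.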

[5] = test system: Leishmania donovani; test: Antileishmanial activity against Leishmania donovani HU3 amastigote forms infected in CD-1 mouse macrophages at 30 uM after 2 to 3 days by Giemsa staining based microscopic method relative to control; assay type: functional

Row | pIC50 [2] | SMILES | selectivity ratio [1] | Activity [3] | pIC50 [4] | inhibition at 30 µM [5]
1 | 6.01 | COc1ccc(C(=O)/C=C/c2cccnc2)cc1OC | 24 | inactive | 4.64 | 
2 | 6.54 | O=C(/C=C/c1cccnc1)c1cccc(Br)c1 | 47 | inactive | 4.87 | 39.7%
3 | 6.40 | O=C(/C=C/c1ccccn1)c1cccc(Br)c1 | 37 | inactive | 4.83 | 
4 | 6.14 | O=C(/C=C/c1cccnc1)c1ccccc1 | 11 | inactive | 5.11 | 
5 | 6.21 | O=C(/C=C/c1cccnc1)c1cccc(Cl)c1 | 21 | inactive | 4.90 | 2.7%
6 | 6.03 | COc1ccc(C(=O)/C=C/c2cccnc2)cc1 | 23 | inactive | 4.66 | 
7 | 5.94 | COc1ccccc1C(=O)/C=C/c1cccnc1 | 20 | inactive | 4.64 | 
8 | 5.32 | O=C(/C=C/c1cccnc1)c1ccc2c(c1)OCO2 | 12 | inactive | 4.23 | 
9 | 6.47 | O=C(/C=C/c1cccnc1)c1ccc(Br)cc1 | 23 | inactive | 5.10 | 11.6%
10 | 5.94 | O=C(/C=C/c1cccnc1)c1cccc(O)c1 | 19 | inactive | 4.66 | 

Second part, the molecule before the results:

Row | SMILES | pIC50 [2] | selectivity ratio [1] | Activity [3] | pIC50 [4] | inhibition at 30 µM [5]
11 | O=C(/C=C/c1cccnc1)c1ccc(F)c(F)c1 | 6.14 | 29 | inactive | 4.68 | 
12 | O=C(CC(CC(=O)c1cccc(Br)c1)c1cccnc1)c1cccc(Br)c1 | 4.91 | 15 | inactive | 3.74 | 
13 | COc1cc([C@@H]2c3cc4c(cc3[C@H](O)[C@H]3COC(=O)[C@H]23)OCO4)cc(OC)c1OC [PODOFILOX] |  |  |  | 7.24 | 
14 | COc1cccc(C(=O)/C=C/c2cccnc2)c1 | 6.39 | 6 | inactive | 5.64 | 
15 | O=C(/C=C/c1ccccc1)c1cccc(Br)c1 | 6.02 | 19 | inactive | 4.74 | 13.8%
16 | O=C(/C=C/c1cccc(Br)c1)c1cccnc1 | 6.16 | 63 | inactive | 4.36 | 
17 | O=C(/C=C/c1cccnc1)c1ccccc1Br | 4.42 | > 8 | inactive | < 3.52 | 
18 | O=C(/C=C/c1cccnc1)c1cccnc1 | 5.99 | 17 | inactive | 4.77 | 
19 | O=C(/C=C/c1ccncc1)c1cccc(Br)c1 | 6.19 | 36 | inactive | 4.63 | 
